Screening results deposited in PubChem BioAssay by The Scripps Research Institute Molecular Screening Center.
A selection: hits, their analogues and other compounds. The true share with any hit is near 1.5%.
MsrA inh: inhibits bovine methionine sulfoxide reductase A; AID 651718; inhibition, % at 15.5 µM; 360,000 tested, 0.75% active; purified bovine MsrA, absorbance read-out; in the data active = inhibition above about 4.5%
proCasp7 act: activates human procaspase-7, counter-screen for procaspase-3 activators; 330,000 tested, 0.093% active; AID 463210; recombinant procaspase-7, Ac-DEVD-pNA absorbance 405 nm; D23A/D198A/D206A triple mutant, cannot self-cleave; scale: DMSO 0, 5 µM enzyme 100; activation, % at 8.5 µM; P55210;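 active = percent activation above the screen-wide mean plus 3 SD, cut at about 25% in these data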
Target sequence (P55210 whole entry D23A/D198A/D206A): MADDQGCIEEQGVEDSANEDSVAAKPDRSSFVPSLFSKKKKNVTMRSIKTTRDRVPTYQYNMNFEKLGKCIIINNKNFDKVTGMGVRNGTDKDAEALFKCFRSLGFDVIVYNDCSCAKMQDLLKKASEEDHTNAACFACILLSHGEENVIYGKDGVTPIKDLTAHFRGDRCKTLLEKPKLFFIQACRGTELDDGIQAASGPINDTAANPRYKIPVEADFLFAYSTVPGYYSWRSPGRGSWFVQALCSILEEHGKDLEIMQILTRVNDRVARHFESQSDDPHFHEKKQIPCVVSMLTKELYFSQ
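System: Uncleavable procaspase-7 mutant enzyme; Amount: 2 µM procaspase-7 mutant as dispensed; Schedule: 1 h compound preincubation, 2 h substrate cleavage, 25 °C; Measured by: 405 nm absorbance of p-nitroaniline; Evaluation: percent activation from buffer-corrected 0–120 min absorbance change; Control set: low DMSO alone, high DMSO plus 5 µM PC-7.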
Tb MetRS inh: blocks T. brucei methionyl-tRNA synthetase activity; AID 624268; purified T. brucei MetRS, ATP depletion, Kinase-Glo luminescence; 360,000 tested, 0.4% active; inhibition, % at 11.9 µM;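 active = inhibition above a per-plate cutoff of the control wells' mean inhibition plus 3 SD, cut at about 5.5% in these data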
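Test system – parasite MetRS enzyme · Reagent – substrates ATP, L-methionine and bulk Escherichia coli tRNA · Doses – 11.9 µM compound single dose, 0.9% DMSO · Times – 15 min enzyme-compound preincubation, 2 h reaction, 10 min detection, 25 °C · Signal – Kinase-Glo luminescence, ATP depletion format · Controls – DMSO-only wells as low control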
MsrA act: activates bovine MsrA enzyme; activation, % at 10.6 µM; AID 602163; purified bovine MsrA, absorbance read-out; 360,000 tested, 0.3% active; in the data active = activation above about 7.5%
proCasp3 act: procaspase-3 (human) activation. AID 463141. 330,000 tested, 0.11% active. activation, % at 8.5 µM. P42574. recombinant procaspase-3 D3A, Ac-DEVD-pNA absorbance 405 nm;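 active = activation above the mean of all tested compounds plus 3 SD, cut at about 21% in these data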
Target sequence (P42574 whole entry D9A/D28A/D175A): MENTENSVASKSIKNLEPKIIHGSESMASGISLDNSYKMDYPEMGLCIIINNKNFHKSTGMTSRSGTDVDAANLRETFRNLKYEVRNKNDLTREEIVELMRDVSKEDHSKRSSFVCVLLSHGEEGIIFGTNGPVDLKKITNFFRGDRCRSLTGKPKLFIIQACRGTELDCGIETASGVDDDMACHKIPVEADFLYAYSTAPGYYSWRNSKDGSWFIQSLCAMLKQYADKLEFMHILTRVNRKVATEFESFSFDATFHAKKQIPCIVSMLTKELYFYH
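material = Procaspase-3 D3A mutant | probe or stimulus = Ac-DEVD-pNA | compound = single dose, 8.5 µM nominal compound, 0.8% DMSO | timing = 1 h preincubation, 2 h reaction | measured by = 405 nm absorbance of p-nitroaniline, reads at 0 and 120 min | benchmarks = DMSO-only low control, 5 µM PC-3 D3A high control | repeats = singlicate, each compound tested once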
MsrA activ conf: bovine methionine sulfoxide reductase A activation confirmed | shares compounds with MsrA act | purified bovine MsrA, absorbance read-out | activation, % at 10.6 µM | 1,000 tested, 12% active; in the data active = activation above about 4%;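 note: enzyme coupled to thioredoxin and thioredoxin reductase with NADPH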
Of the large screens only hits and unclear results are named; the others gave an inactive call (follow-up assays come after a bar, where shown).

CC(C)(C)C(=O)NNC(=O)CCCOc1ccc(Cl)cc1Cl	none
Cc1ccc(S(=O)(=O)NC(c2ccccc2)C(C)C(=O)n2nc(C)cc2C)cc1 (centres undefined)	MsrA act 8.1 | MsrA activ conf inactive
CCN(CC)C(=O)CSc1ncnc2sc(-c3ccccc3)cc12	MsrA act 7.7 | MsrA activ conf inactive
CCN(C(=O)COC(=O)CCC(=O)c1ccc(Cl)cc1)c1c(N)n(Cc2ccccc2)c(=O)[nH]c1=O	MsrA act 7.7 (no result: proCasp7 act, proCasp3 act) | MsrA activ conf inactive
Cc1c(NC(=S)N/N=C/c2ccc([N+](=O)[O-])cc2O)c(=O)n(-c2ccccc2)n1C	none
O=C(NCCc1ccc(Cl)cc1)C12CC3CC(CC(O)(C3)C1)C2	MsrA act 9.2 | MsrA activ conf inactive
CCOc1ccc(N2C(=O)CC(Sc3nc(-c4cccs4)cc(C(F)(F)F)c3C#N)C2=O)cc1 (centres undefined)	MsrA act 10.3 | MsrA activ conf inactive
CCOc1cccc(/C=N/NC(=S)Nc2ccccc2[N+](=O)[O-])c1O	none
COC(=O)[C@H](N[C@H](/C=C/c1ccccc1)[C@@H](O)Cc1ccccc1)c1ccccc1	none (no result: proCasp7 act, Tb MetRS inh, MsrA act, proCasp3 act)
Cn1c(CO)cnc1SCC(=O)c1ccc(Br)cc1	MsrA act 13 | MsrA activ conf inactive
COC(=O)c1[nH]c2ccccc2c1NC(=O)CN1CCN(C/C=C/c2ccccc2)CC1	none
Cc1c(N=NC2=C(O)CCCC2=O)c(=O)n(-c2ccccc2)n1C	none
COc1ccc(CSCC(=O)Nc2ccc(S(=O)(=O)N3CCCCCC3)cc2)cc1	MsrA act 8.8 | MsrA activ conf inactive
C=CCNC(=O)c1ccccc1NC(=O)c1ccccc1C	MsrA act 8.6 | MsrA activ conf inactive
Cc1ccc(NC(=S)N/N=C/c2ccc([N+](=O)[O-])s2)cc1	MsrA act 9.2 | MsrA activ conf inactive
CCCCc1c(-c2ccccc2OC)ncn1Cc1c(F)cccc1F	none (no result: proCasp7 act, Tb MetRS inh, MsrA act, proCasp3 act)
CCOC(=O)CN(C(=O)CSc1nnc2c(n1)[nH]c1ccccc12)c1ccccc1	none
CC1(C)CC(=O)C(C(N)=NC(=O)c2ccccc2)=C(O)C1	none
CC1CCc2cc(F)ccc2N1C(=O)CCC(=O)O (centres undefined)	MsrA act 9.8 | MsrA activ conf inactive
CCOC(=O)COc1c(Br)cc(C2NC(=O)NC(C)=C2C(C)=O)cc1OC (centres undefined)	none
COC(=O)Cc1nnn2c1CC(OC)c1cc(Br)ccc1-2 (centres undefined)	none (no result: proCasp7 act, Tb MetRS inh, MsrA act, proCasp3 act)
COc1ccc(C(=O)c2[nH]c(N)c(C(=O)c3c[nH]c4ccccc34)c2-c2ccc(F)c(OC)c2)cc1	none (no result: proCasp7 act, Tb MetRS inh, MsrA act, proCasp3 act)
CC1=C(C#N)C(Nc2ccc(Cl)cn2)(C(F)(F)F)C(=O)N1 (centres undefined)	MsrA act 10.3 | MsrA activ conf inactive
O=C(COC(=O)c1ccc(Cl)c(S(=O)(=O)N2CCN(c3ccc(F)cc3)CC2)c1)Nc1cccc(Cl)c1	MsrA act 11.7 | MsrA activ conf inactive
COc1ccc(Cl)cc1NS(=O)(=O)c1c(C)[nH]c(C)c1C(=O)N1CCCCC1	none
Oc1c(Cl)cc(Oc2cc(Cl)c(O)c(CN3CCOCC3)c2)cc1CN1CCOCC1	MsrA act 8.7 (no result: proCasp7 act, proCasp3 act) | MsrA activ conf inactive
COC(=O)[C@]12C[C@H](CC(=O)N3CCN(C(=O)c4ccco4)CC3)C(=O)N(Cc3ccccc3)C1=C[C@H](C(C)(C)C)O[C@@H]2C	none (no result: proCasp7 act, Tb MetRS inh, MsrA act, proCasp3 act)
CCCCOCCCNC(=O)C[C@H]1C[C@@]2(C(=O)OC)C(=C[C@H](C3CCCC3)O[C@@H]2C)N(Cc2ccccc2)C1=O	none (no result: proCasp7 act, Tb MetRS inh, MsrA act, proCasp3 act)
CCCNCc1cc(OC)c(OCC(=O)NCCc2ccccc2)cc1Br	none
CCOC(=O)c1sc(=S)n(-c2ccccc2)c1SC	MsrA act 9.2 | MsrA activ conf inactive
CC(C)Cn1[nH]c2c3c(ccc2c1=O)C(=O)c1ccccc1C3=O	MsrA act 7.8 (no result: MsrA inh) | MsrA activ conf inactive
Cc1cc(SCC(=O)N/N=C/c2ccccc2C(=O)O)c(C)cc1Br	none
CC(NC(=O)c1ccc(CS(=O)(=O)c2ccc(Cl)cc2)o1)c1ccc2c(c1)OCCO2 (centres undefined)	MsrA act 8.6 | MsrA activ conf inactive
CC(C)(C)S(=O)N1C[C@H]2CC(=O)C(CCO)=C2[C@@H]1CCO (some centres undefined)	none (no result: proCasp7 act, Tb MetRS inh, MsrA act, proCasp3 act)
Cc1cc(C)c(C(=O)/C=C/C=C/c2ccccc2)c(=O)[nH]1	none
COc1ccc(OCc2nc3ccccc3[nH]2)cc1	none
COc1ccc(S(=O)(=O)N2CCN(C(=S)NC3CCCCC3)CC2)cc1	MsrA act 8.0 | MsrA activ conf inactive
